Drawing on ChEMBL document CHEMBL4152204, “Discovery of N-hydroxy-3-alkoxybenzamides as direct acid sphingomyelinase inhibitors using a ligand-based pharmacophore model” (Eur J Med Chem, 2018), this text covers IC50, inhibition and Activity for 36 compounds.

Calls of active or inactive are those of the source. The rule behind the calls is not given here.

The target of assay [1] is T1, Sphingomyelin phosphodiesterase (Homo sapiens, UniProt P17405).
T1 sequence (P17405 whole entry): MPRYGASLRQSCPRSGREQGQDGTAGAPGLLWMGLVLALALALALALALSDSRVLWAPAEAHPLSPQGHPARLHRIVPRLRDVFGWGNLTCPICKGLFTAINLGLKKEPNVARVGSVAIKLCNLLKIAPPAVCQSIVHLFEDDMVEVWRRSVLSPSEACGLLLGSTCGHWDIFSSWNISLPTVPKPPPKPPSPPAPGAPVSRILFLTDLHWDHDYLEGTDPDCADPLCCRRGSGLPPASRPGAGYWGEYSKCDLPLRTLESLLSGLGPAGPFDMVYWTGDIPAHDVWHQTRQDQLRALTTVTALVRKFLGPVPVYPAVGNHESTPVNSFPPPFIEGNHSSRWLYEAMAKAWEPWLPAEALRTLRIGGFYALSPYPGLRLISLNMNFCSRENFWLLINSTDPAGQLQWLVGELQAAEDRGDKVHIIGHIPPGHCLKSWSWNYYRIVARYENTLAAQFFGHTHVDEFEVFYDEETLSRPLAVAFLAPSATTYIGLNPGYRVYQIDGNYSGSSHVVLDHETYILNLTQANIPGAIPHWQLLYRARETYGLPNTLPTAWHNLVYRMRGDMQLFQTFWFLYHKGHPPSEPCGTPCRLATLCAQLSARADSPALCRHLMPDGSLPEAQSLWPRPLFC
As to the kind of experiment: Inhibition of acid sphingomyelinase in human HuH7 cell lysate using NBD-sphingomyelin as substrate after 30 mins by TLC based fluorescence assay.

Assay [2] has as its target T2, Sphingomyelin phosphodiesterase 2 (Homo sapiens) (UniProt O60906).
T2 sequence (whole entry): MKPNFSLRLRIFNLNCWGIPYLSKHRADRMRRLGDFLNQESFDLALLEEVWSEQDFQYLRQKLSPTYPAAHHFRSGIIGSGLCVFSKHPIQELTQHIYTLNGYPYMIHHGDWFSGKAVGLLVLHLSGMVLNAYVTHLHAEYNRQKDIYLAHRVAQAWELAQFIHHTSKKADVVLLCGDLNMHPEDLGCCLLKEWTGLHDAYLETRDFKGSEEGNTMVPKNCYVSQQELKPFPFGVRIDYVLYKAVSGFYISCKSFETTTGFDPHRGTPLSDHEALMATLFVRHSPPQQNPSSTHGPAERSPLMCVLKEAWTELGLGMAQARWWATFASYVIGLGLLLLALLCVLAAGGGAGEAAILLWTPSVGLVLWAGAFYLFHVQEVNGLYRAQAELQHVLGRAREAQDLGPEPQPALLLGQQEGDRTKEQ
As to the kind of experiment: Inhibition of neutral sphingomyelinase (unknown origin) assessed as reduction in NBD-ceramide release at 100 uM by TLC based fluorescence assay.

Assay [3] concerns NIH3T3. As to the kind of experiment: Cytoprotective activity against UV-induced apoptosis in mouse NIH/3T3 cells assessed as necrotic cells preincubated for 20 hrs followed by UV irradiation for 5 mins and measured after 24 hrs by flow cytometric analysis. In kind it is functional, cell-based. Summed up: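 NIH3T3 cells grown in DMEM plus 10% FBS at 37 °C and 5% CO₂, seeded in 6-well plates and left overnight. Inhibitor (0–60 µM, DMSO solvent) added for 20 h. Medium replaced, then UV at peak 315 nm, 0.29 mW/cm² for 5 min. Cells kept with inhibitor 24 h more before flow cytometry by quadrant regions. Untreated, unirradiated cells served as control. Three independent experiments.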
(Flow cytometry measures light scatter and fluorescence of single cells or particles in a stream.)

Assay [4] concerns the target T3, Sphingomyelin phosphodiesterase (Bos taurus, UniProt Q0VD19).
T3 sequence (Q0VD19 whole entry): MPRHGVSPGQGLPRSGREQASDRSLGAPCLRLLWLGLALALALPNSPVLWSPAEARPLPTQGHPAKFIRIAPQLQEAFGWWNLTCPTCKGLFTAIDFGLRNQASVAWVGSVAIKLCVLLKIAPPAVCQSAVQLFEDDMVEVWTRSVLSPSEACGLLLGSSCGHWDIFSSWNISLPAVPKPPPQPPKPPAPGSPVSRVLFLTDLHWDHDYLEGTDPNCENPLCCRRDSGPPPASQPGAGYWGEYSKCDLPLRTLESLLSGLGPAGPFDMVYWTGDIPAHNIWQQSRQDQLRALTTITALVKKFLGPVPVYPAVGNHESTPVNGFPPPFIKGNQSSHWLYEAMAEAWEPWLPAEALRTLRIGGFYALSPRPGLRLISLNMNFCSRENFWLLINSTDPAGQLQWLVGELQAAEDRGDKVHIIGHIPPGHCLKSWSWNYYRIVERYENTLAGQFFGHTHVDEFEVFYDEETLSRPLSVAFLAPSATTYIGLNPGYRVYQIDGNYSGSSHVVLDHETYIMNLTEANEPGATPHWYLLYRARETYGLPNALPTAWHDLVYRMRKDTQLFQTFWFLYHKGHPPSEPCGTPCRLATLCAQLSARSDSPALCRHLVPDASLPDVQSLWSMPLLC
As to the kind of experiment: Inhibition of bovine brain-derived acidic sphingomyelinase.

The compound `O=C(c1cc(-c2ccccc2)n(-c2ccc(Cl)cc2Cl)n1)N1CCOCC1` registered an IC50 in assay [1] of 28.2 µM.

`CCCCCCCCCCOc1cc(C(=O)NCCO)ccc1OC` gave an IC50 in assay [1] of 71 µM.

As for `CCCCCCCCCCCCOc1cc(C(=O)NO)ccc1OC`, the IC50 in assay [1] came to 18.6 µM.

For `CCCCCCCCCCCCS(=O)(=O)O[C@H]1OC(O)[C@H](OP(=O)(O)O)[C@@H](O)[C@@H]1OP(=O)(O)O` (stereo partly drawn), the half-maximal inhibitory concentration (IC50) in assay [1] is 0.44 µM.

`CCCCCCCCOC(=O)c1c(CSC(=N)N)n(C)c2cc(Br)c(OC(C)=O)cc12`: in assay [1], the IC50 worked out at 31.6 µM.

For `CC1=C(C(=O)Nc2ccccc2)C(c2ccc(Cl)cc2)n2c(s/c(=C/c3cccc(OCC(=O)O)c3)c2=O)=N1` (stereo not drawn), in assay [1], half-maximal inhibition (IC50) required 25.1 µM.

Consider `CCCCCCCCOc1cc(C(=O)NO)ccc1OC`, for which the IC50 in assay [1] came out at 16.1 µM.

In assay [1], `O=C(NO)c1cccc(OCc2ccc(Br)cc2)c1` yielded a 50% inhibitory concentration (IC50) of 19.4 µM.

Take `CCCCCCCCCCOc1cc(C(=O)NCC(C)O)ccc1OC` (stereo not drawn): the IC50 in assay [1] amounted to 85.2 µM.

In assay [1], `COc1c(O)cc2oc3cc(O)c(CC=C(C)C)c(O)c3c(=O)c2c1C/C=C(\C)CCC=C(C)C` [COWANIN] displayed an IC50 of 19.2 µM.

In assay [1], `CCCCCCCCCCOc1cc(C(=O)NO)ccc1O` displayed a half-inhibitory concentration (IC50) of 17.4 µM.

In the case of `Cc1cc2[nH]c(=O)c(=O)[nH]c2cc1S(=O)(=O)N1CCN(c2cccc(C(F)(F)F)c2)CC1`, in assay [1], the IC50 was determined as 20 µM.

The compound `COc1ccc(COc2cccc(C(=O)NO)c2)cc1` had an IC50 in assay [1] of 42.7 µM.

`COc1ccc(/C=N/NC(=O)c2[nH]c3ccc(Cl)cc3c2-c2ccccc2)c(C(=O)O)c1OC` gave an IC50 in assay [1] of 14.1 µM.

`CCCCCCCCCCOc1cccc(C(=O)NO)c1`: the concentration for half-maximal inhibition (IC50) in assay [1] was 1.42 µM. For the same compound, the inhibition entry in assay [2] was “inactive”.

For the compound `CCNC(=O)/C=C/Cc1c(O)c(OC)cc2oc3cc(OC)cc(O)c3c(=O)c12`, the IC50 in assay [1] fell in the range of 4.89 to 5.07 µM.

For the compound `O=P(O)(O)O[C@H]1[C@H](O)[C@@H](OP(=O)(O)O)[C@H](O)[C@@H](OP(=O)(O)O)[C@H]1O`, the IC50 in assay [1] came out at 26.7 µM.

On to `CN(C)CCC=C1c2ccccc2CCc2ccccc21`, for which the Activity result in assay [3] was “Dose-dependent effect”.

With `CCCCCCCCOc1cccc(C(=O)NO)c1`, in assay [1], inhibition was half-maximal at 17.4 µM (IC50).

For `CCCCCCCCS(=O)(=O)OC[C@H]1OC(O)[C@H](OP(=O)(O)O)[C@@H](O)[C@@H]1OP(=O)(O)O` (stereo partly drawn), half-maximal inhibition in assay [1] (IC50) required 2.34 µM.

In the case of `CC(C)N1C(=N)/C(=C\c2nc(=O)c3ccccc3[nH]2)c2ccccc21`, it took 31.6 µM to reach half-maximal inhibition in assay [1] (IC50).

Compound `Cc1cc2[nH]c(=O)c(=O)[nH]c2cc1S(=O)(=O)N1CCN(c2cccc(Cl)c2)CC1` registered an IC50 in assay [1] of 20 µM.

`CCCCc1oc2ccccc2c1C(=O)c1cc(I)c(OCCN(CC)CC)cc1I`: half-maximal inhibition in assay [1] (IC50) required 39.8 µM.

Regarding `CCCCCCCC1Cc2cc(O)c(C(=O)O)c(O)c2C(C)O1` (stereo not drawn), the IC50 in assay [1] turned out to be 68.7 µM.

`COc1ccc(C(=O)NO)cc1OCc1ccccc1`: in assay [1], the half-maximal inhibitory concentration (IC50) is 10.5 µM.

For the compound `O=C(NO)c1cccc(OCc2ccccc2)c1`, in assay [1], it took 60.4 µM to reach half-maximal inhibition (IC50).

For `CCOc1ccc2oc(-c3cc(Br)cc4c3OCOC4)c(N)c(=O)c2c1`, the IC50 in assay [1] was 3.5 µM.

Turning to `N#Cc1ccc(COc2cccc(C(=O)NO)c2)cc1`, the IC50 in assay [1] came out at 52.9 µM.

In assay [1], `CCCCCCCCCC(OP(=O)(O)O)OP(=O)(O)O` yielded an IC50 of 0.3 µM.

Compound `COc1cc(/C=C2/SC(=S)N(Nc3ncc(C(F)(F)F)cc3Cl)C2=O)cc(OC)c1OC` yielded an IC50 in assay [1] of 28.2 µM.

Compound `Cc1c(C(=O)Nc2cccc(C(F)(F)F)c2)oc2ccc(S(=O)(=O)N3CCOCC3)cc12` had an IC50 in assay [1] of 22.4 µM.

Compound `O=c1cc(-c2ccc3c(c2)OCCCO3)oc2c1ccc1ccccc12` gave an IC50 in assay [1] of 24.3 µM.

Compound `CCCCCCCC(OP(=O)(O)O)OP(=O)(O)O` came in with an IC50 in assay [1] of 0.35 µM.

Take `COc1c(O)cc2oc3cc(O)c(CC=C(C)C)c(O)c3c(=O)c2c1CC=C(C)C` [MANGOSTIN]: the values for the IC50 in assay [1] and in assay [4] were 24.7 µM and 14.1 µM, respectively.

In assay [1], `CCN(CC)C(=O)/C=C/Cc1c(O)c(OC)cc2oc3cc(OC)cc(O)c3c(=O)c12` gave an IC50 of 4.89 to 5.07 µM.

`COc1ccc(C(=O)NO)cc1OCc1ccc(Br)cc1` came in with an IC50 in assay [1] of 7.78 µM.

Usually IC50 stands for the concentration at which inhibition is half-maximal. A higher IC50 goes with weaker potency in that assay.
